Screens as filed in PubChem.
Shown are actives, neighbours in structure and some others; about 2.9% of the full set was active somewhere.
TRPC6 act – activators of mouse TRPC6 channel; Q61143; HEK293-TRPC6 membrane potential dye fluorescence; stronger effect = higher value; B-score at 10 µM; 310,000 compounds, 0.13% hits; AID 2550;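 active = B-score of the integrated fluorescence ratio above library mean plus 3 SD, and starting fluorescence ratio within library mean plus 5 SD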;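 note: higher score means more depolarization so channel activation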
Kir21 inh – blocks the mouse Kir2.1 inward-rectifier potassium channel. P35561. HEK293-Kir2.1, FluxOR thallium flux fluorescence; stronger effect = lower value. B-score at 10 µM. 310,000 compounds, 0.85% hits;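 active = fluorescence ratio B-score at or below minus 3 SD of library scores, with starting-brightness B-score within 2 SD, cut at about -4.2 in these data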;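 note: channel flux triggered by added potassium and thallium sulfate stimulus; B-score of peak minus minimum fluorescence over baseline after thallium stimulus; more negative B-score means stronger Kir2.1 block with less thallium influx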
TRPC6 inhibitor – blocks the mouse TRPC6 cation channel. HEK293-TRPC6, membrane potential dye, ACh-evoked depolarization; stronger effect = lower value. B-score at 10 µM. 310,000 compounds, 1.1% hits. AID 2553;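 active = B-score under library mean minus 3 SD, initial fluorescence not abnormally high, positive integrated signal ratio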;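 note: B-score derived from integrated fluorescence ratio over the kinetic read; more negative B-score means stronger inhibition of depolarization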
TRPC4 PAM – allosterically enhances the mouse TRPC4 cation channel. HEK293 TRPC4beta/mu-opioid, DAMGO EC20, Fluo-4 Ca2+ flux; stronger effect = higher value. 310,000 compounds, 0.42% hits. Q9QUQ5. B-score at 10 µM;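 active = B-score of calcium response area above 5 SD of library B-scores, with initial fluorescence ratio within 5 SD of library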;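 note: B-score of integrated fluorescence ratio over time as area under calcium response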
TRPC4 act – opens the mouse TRPC4 cation channel. HEK293 TRPC4beta/mu-opioid, Fluo4 calcium fluorescence; stronger effect = higher value. B-score at 10 µM. 310,000 compounds, 0.49% hits. AID 2237;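 active = B-score above 5 SD of library B-scores, and initial fluorescence ratio not above library mean plus 5 SD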;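 note: positive B-score marks a calcium rise read as TRPC4 activation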
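Assay system: HEK293 cells stably co-expressing mouse TRPC4beta and mu-opioid receptor / Timing: Fluo4 dye loading 45 min at room temperature, 110 s recording / Signal: Fluo4 calcium-sensitive dye fluorescence, kinetic, 1 Hz baseline / Read-out: integrated baseline-normalised fluorescence ratio, converted to per-well B score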
TRPC4 inh – TRPC4 (mouse) channel inhibition; 300,000 compounds, 0.39% hits; HEK293 TRPC4beta/mu-opioid, DAMGO-evoked Fluo4 calcium flux; stronger effect = lower value; AID 2247; B-score at 10 µM; Q9QUQ5;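 active = B-score over 3 SD under the library average, no early fluorescence shift, positive overall ratio signal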
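Assay system: HEK293 cells with stable TRPC4beta plus mu-opioid receptor expression; Probe or stimulus: DAMGO in two steps, submaximal then maximal; Dosing: single-point compound dosing; Measured by: Fluo4 calcium-dye fluorescence, kinetic read; Read-out basis: B score from integrated Fluo4 fluorescence ratio.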
Numbers without * were called inactive; i = inactive; nt = no result shown.

SMILES	TRPC6 act	Kir21 inh	TRPC6 inhibitor	TRPC4 PAM	TRPC4 act	TRPC4 inh
CCCCCc1c(O)nc(SCCN(CC)CC)[nH]c1=O	i	0.3	i	i	46*	i
O=C(CCC(=O)OCC(=O)c1ccc(C(F)(F)F)cc1)OCC(=O)c1ccc(C(F)(F)F)cc1	i	0.7	i	i	i	i
COc1ccc(/C=N/Nc2cc(C)nc3ccc(OC)cc23)c(OC)c1	i	-3.25	-5.39*	i	i	i
COc1cc(/C=C2/S/C(=N/S(=O)(=O)c3ccccc3)NC2=O)c([N+](=O)[O-])cc1OC	i	-0.16	i	i	i	i
CC1(C)CC(=O)C(C2C3=C(CC(C)(C)CC3=O)OC3=C2C(=O)CC(C)(C)C3)=C(O)C1	i	0.18	i	i	i	i
CN1CCN(Cc2nc3c([nH]2)c(=O)[nH]c(=O)n3C)CC1	i	0.23	i	i	72*	i
NCCOc1ccccc1-c1ccccc1	i	0.68	i	i	i	i
Cc1ccc(C(=O)NCC(C)NC(=O)c2ccc(C)c(C)c2)cc1C (configuration not stated)	i	1.74	i	i	i	i
CCn1cc(CCC(=O)NCc2ccccc2OC)c2ccccc21	i	-6.67*	i	i	i	i
O=C(COc1ccc(Br)cc1Cl)NC(=O)NCc1ccccc1	i	-0.59	i	i	i	i
Cc1ccccc1CS(=O)(=O)c1nnc([C@H](CC(C)C)NC(=O)OC(C)(C)C)o1	i	-2.58	i	i	i	i
C[C@H](N=C1NS(=O)(=O)c2ccccc21)C(=O)OCc1cc([N+](=O)[O-])cc2c1OCOC2	i	-0.01	i	i	i	i
C/C=C(\C)CN1CCC(n2nccc2NC(=O)CCc2ccccc2)CC1	i	-0.46	i	i	46*	-6*
Cc1ccc(CN=C(Nc2ccccc2)NC2CCCCC2)cc1	i	-6.51*	i	i	i	i
O=C(/C=C/c1ccc([N+](=O)[O-])cc1)/C=C/c1ccco1	i	-5.77*	i	i	i	i
CN(C)C(CNC(=O)CSc1nnc(-c2ccco2)o1)c1ccccc1 (configuration not stated)	i	-1.99	i	i	64*	i
CC(C)c1c(O)nc(SCC(=O)N2CCCCC2)[nH]c1=O	i	-1.53	i	10*	i	i
O=C(Nc1ccnn1C1CCN(C/C=C/c2ccccc2)CC1)C1CCCC1	i	-0.82	i	i	i	i
CCCCNc1c(-c2ccc(SC(C)CC)c(OC)c2)nc2ccc(C)cn12 (configuration not stated)	i	1.81	i	i	i	-6*
Cc1cc(Cl)c(OCCOCCN2CCNCC2)c(Cl)c1	i	-2.18	i	i	62*	i
CCSCc1nnc(SCC(=O)Nc2nc(C)cs2)n1C	i	-0.62	i	i	i	i
CCCc1ccc2oc(C(=O)NCCN3CCCC(O)C3)c(C)c2c1 (configuration not stated)	i	-2.8	i	i	i	i
CN(C)C(CNC(=O)Cc1cccc(C(F)(F)F)c1)c1ccccc1 (configuration not stated)	i	-0.21	i	i	161*	-7*
CC(C)[C@H](NC(=O)OC(C)(C)C)c1nnc(S(=O)(=O)Cc2c(F)cccc2Cl)o1	i	-4.36*	i	i	i	i
CCOC(=O)c1c(C)nc2ccc(Cl)cc2c1-c1ccccc1	i	-3.17	i	i	i	i
SMILES	TRPC6 act	Kir21 inh	TRPC6 inhibitor	TRPC4 PAM	TRPC4 act	TRPC4 inh
CC1(C)CC(NC(=O)c2cc(COc3cccc(C(F)(F)F)c3)on2)CCO1 (configuration not stated)	i	-0.63	i	i	i	-6*
COCCOc1cc(-n2cccc2)c(Cl)cc1Cl	i	0.14	i	i	i	i
CSc1cccc(NC(=S)NCCCN2CCN(c3ccc(F)cc3)CC2)c1	i	-5.78*	i	i	i	i
COc1ccccc1OCC(=O)Nc1c2c(nn1-c1ccccc1)CS(=O)(=O)C2	i	0.4	i	i	i	i
CCc1ccccc1N(CC)C(=O)CCc1nc(-c2ccc(C)cc2)no1	i	0.08	i	i	i	i
COc1ccccc1Nc1nc(NCc2ccco2)c2ccccc2n1	i	1.03	i	i	i	i
CCC(CC)c1nnc(NC(=O)c2c(C)nn(Cc3ccccc3Cl)c2C)s1	i	0.92	i	21*	i	i
CN(C)c1ccc(C(=O)/C=C/c2cccnc2)cc1	i	-0.13	i	i	i	i
COc1ccc(-c2nn(-c3ccccc3)cc2C(=O)NCC2CCCO2)cc1 (configuration not stated)	i	-1.18	i	i	49*	i
O=C(CCn1c(=O)c2cccn2c2cccnc21)N1CCN(c2cccc(Cl)c2)CC1	i	-1.57	i	i	i	i
CCOC(=O)C1=C(C)NC(SC)=C(C#N)C1CC(C)C (configuration not stated)	i	-7.08*	i	i	i	i
Nn1c(Cc2cccc3ccccc23)nnc1SCc1ccccc1	i	-4.56*	i	i	i	i
O=C(CCc1ccccc1)Nc1ccnn1C1CCN(C/C=C/c2ccccc2)CC1	i	-0.73	i	i	i	-6*
Cc1ccc(C(=O)OCC(=O)N2CCc3ccccc32)cc1	i	-0.04	i	11*	i	i
COc1ccc(N2CCN(CC(O)COCCOc3ccc(Br)cc3)CC2)cc1 (configuration not stated)	i	-4.32*	i	i	i	i
COc1ccc(N(C)S(=O)(=O)c2cccc(C(=O)N3CCN(S(=O)(=O)c4ccc(C)cc4)CC3)c2)cc1	12*	0.22	-8.27*	i	i	i
Cc1c(N2C(=O)/C(=C/C3CC=CCC3)SC2=S)c(=O)n(-c2ccccc2)n1C (configuration not stated)	i	0.12	i	i	i	i
COC(=O)c1cc(-c2ccc(NC(C)=O)cc2)nc2ccccc12	i	-0.12	i	i	i	i
COc1ccccc1NC(=O)C1CCN(S(=O)(=O)c2cccc3nonc23)CC1	i	1.36	i	i	i	i
N=c1c2c(n(Cc3ccc(Cl)cc3)c3c1CCC3)CCC2	i	-0.11	i	i	i	-7*
